Where a SMILES comes first, the peptide text is derived from it. [ ]: non-standard residue; d: D form.
Columns and labels:
[1] = test system: S. enterica mature biofilms; assay: Flow cell biofilm assay with confocal microscopy; type: cell-based, Salmonella enterica; conditions: top FIC combination, added at day 2
Summary of the method: (§1)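 Biofilms grown at 37°C in BM2 glucose minimal medium in flow chambers (1 × 4 × 40 mm channels) for 72 h. Test compound, antibiotic or both were added to the flow-through medium at day 2 of biofilm formation. Combination levels were taken from checkerboard FIC results, with peptide levels lowered in some cases. Cells were stained with LIVE/DEAD BacLight and imaged by confocal microscopy with 3D reconstruction.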

E. coli mature biofilms = assay: Flow cell biofilm assay with confocal microscopy; type: cell-based, Escherichia coli; conditions: top FIC combination, added at day 2
Summary of the method: as §1

[2] = test system: A. baumannii mature biofilms; assay: Flow cell biofilm assay with confocal microscopy; type: cell-based, Acinetobacter baumannii; conditions: 0.8 μg/ml DJK-5 with tobramycin, added at day 2
Summary of the method: as §1

[3] = test system: P. aeruginosa PA14 biofilms; assay: Flow cell biofilm assay with confocal microscopy; type: cell-based, Pseudomonas aeruginosa
Summary of the method: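 P. aeruginosa PA14 biofilms grown at 37°C in BM2 glucose minimal medium in flow chambers (1 × 4 × 40 mm channels). […] For eradication, test compound was first added after 2 days of growth. Cells were stained with LIVE/DEAD BacLight and imaged by confocal microscopy.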

G. mellonella = G. mellonella survival assay, uninfected; conditions: in vivo
[4] = test system: Klebsiella pneumoniae mature biofilms; assay: Flow cell biofilm assay with confocal microscopy; type: cell-based; conditions: top FIC combination, added at day 2
Summary of the method: as §1

P. aeruginosa PAO1 = assay: C. elegans survival assay, infected; type: in vivo, Caenorhabditis elegans; conditions: peptide 20 μg/ml, 25°C, average ± SD, n ≥ 12
P. aeruginosa = conditions: free swimming (planktonic) cells; ref Overhage et al, 2008; cited from earlier work
P. aeruginosa biofilm = conditions: relative to MIC; ref Overhage et al, 2008; cited from earlier work

Row | Molecule | eradication of 2-day-old biofilms, combination with ceftazidime [1] | eradication of 2-day-old biofilms, combination with ceftazidime (E. coli mature biofilms) | eradication of 2-day-old biofilms, combination with tobramycin [2] | biofilm inhibition in flow cells, combination with ciprofloxacin ([3]; 0.1 μg/ml of DJK-5 with 0.04 μg/ml of ciprofloxacin, added at day 0, 3 days) | eradication of 2-day-old biofilms, combination with ciprofloxacin ([3]; top FIC combination, added at day 2, P. aeruginosa PA14) | G. mellonella survival (%) 24h No infection (G. mellonella) | G. mellonella survival (%) 48h No infection (G. mellonella) | eradication of 2-day-old biofilms, combination with ciprofloxacin [4] | C. elegans survival (%) 24h P. aeruginosa PAO1 (P. aeruginosa PAO1; 24 h post infection) | C. elegans survival (%) 48h post infection P. aeruginosa PAO1 (P. aeruginosa PAO1; 48 h post infection) | MIC (P. aeruginosa) | concentration active against P. aeruginosa biofilms (P. aeruginosa biofilm)
1 | CC[C@@H](C)[C@@H](NC(=O)[C@@H](C)NC(=O)[C@@H](CCCNC(=N)N)NC(=O)[C@@H](Cc1c[nH]c2ccccc12)NC(=O)[C@@H](CCC(N)=O)NC(=O)[C@H](N)C(C)C)C(=O)N[C@H](CCCNC(=N)N)C(=O)N[C@@H](C(=O)N[C@H](CCCNC(=N)N)C(=O)N[C@@H](C(=O)N[C@@H](C(=O)N[C@H](CCCNC(=N)N)C(N)=O)[C@H](C)CC)C(C)C)C(C)C [DJK5] (H-[dV][dQ][dW][dR][dA][dI][dR][dV][dR][dV][dI][dR]-NH2; N-terminus and C-terminus assumed) | eradication | not synergistic | eradication | complete biofilm inhibition | much more limited dispersal but triggered cell death in remaining cells | 100 ± 0% | 100 ± 0% | eradication | 99 ± 2 % | 96 ± 4 % |  | 
2 | LL-37: the human peptide LL-37, cationic host defense peptide |  |  |  |  |  |  |  |  |  |  | > 64 mg/L | one sixteenth the MIC

Reference: article PMC4362967 (Chemistry & biology, 2015)
